Data as given in ChEMBL document CHEMBL2177098, “Synthesis and evaluation of novel ¹⁸F labeled 2-pyridinylbenzoxazole and 2-pyridinylbenzothiazole derivatives as ligands for positron emission tomography (PET) imaging of β-amyloid plaques” (J Med Chem, 2012).
Calls of active or inactive are those of the source. The calls are words filed in the database; no cut-off is given here.

What was measured:
Mus musculus [1] = organism: Mus musculus; assay: Binding affinity to amyloid beta plaques in transgenic C57BL6 mouse hippocampus expressing APP Swedish mutant/PSEN1 at 370 KBq/100 ul after 1 hr by autoradiographic analysis; type: tissue-based; conditions: tested as the 18F-labelled form
Outline: (§1)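 Paraffin brain sections from 12-month-old Tg mice (C57BL6, APPswe/PSEN1) and age-matched controls, deparaffinized through xylene and graded ethanol, then PBS (0.2 M, pH 7.4) 30 min. Incubated with 18F tracer (370 KBq per 100 μL) 1 h at room temperature, washed in 40% EtOH, rinsed in water, then phosphor plate exposure 2 h. The same sections were afterwards stained with 0.125% thioflavin S in 10% EtOH for 3 min and washed in 40% EtOH.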

Mus musculus [2] = organism: Mus musculus; assay: Binding affinity to amyloid beta plaques in transgenic C57BL6 mouse hippocampus expressing APP Swedish mutant/PSEN1 at 370 KBq/100 ul after 1 hr by thioflavinS-staining method; type: tissue-based; conditions: tested as the 18F-labelled form; outline: as §1
[3] = Displacement of [125I]-IMPY from amyloid beta (1 to 42) fibrils after 2 hrs by gamma-counting analysis
Outline: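 Competition binding with aggregated Aβ1-42 fibrils and [125I]IMPY (60000−100000 cpm/100 μL) in 0.05% BSA (1 mL total); inhibitors 10⁻⁴−10^−8.5 M in ethanol. Incubated 37 °C for 2 h, then GF/B vacuum filtration with PBS (0.02 M, pH 7.4) washes and γ counting. Three repeats; IC50 converted to Ki by Cheng−Prusoff.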

[4] = biological target: Amyloid-beta precursor protein (Homo sapiens) (UniProt P05067); assay: Binding affinity to amyloid beta plaques in Alzheimer patient brain at 370 KBq/100 ul after 1 hr by autoradiographic analysis; conditions: tested as the 18F-labelled form
Mus musculus [5] = organism: Mus musculus; assay: Binding affinity to amyloid beta plaques in transgenic C57BL6 mouse cortex expressing APP Swedish mutant/PSEN1 at 370 KBq/100 ul after 1 hr by autoradiographic analysis; conditions: tested as the 18F-labelled form; outline: as §1
Mus musculus [6] = organism: Mus musculus; assay: Binding affinity to amyloid beta plaques in transgenic C57BL6 mouse cortex expressing APP Swedish mutant/PSEN1 at 370 KBq/100 ul after 1 hr by thioflavinS-staining method; conditions: tested as the 18F-labelled form; outline: as §1

Sequence of Amyloid-beta precursor protein (Homo sapiens) (P05067 whole entry): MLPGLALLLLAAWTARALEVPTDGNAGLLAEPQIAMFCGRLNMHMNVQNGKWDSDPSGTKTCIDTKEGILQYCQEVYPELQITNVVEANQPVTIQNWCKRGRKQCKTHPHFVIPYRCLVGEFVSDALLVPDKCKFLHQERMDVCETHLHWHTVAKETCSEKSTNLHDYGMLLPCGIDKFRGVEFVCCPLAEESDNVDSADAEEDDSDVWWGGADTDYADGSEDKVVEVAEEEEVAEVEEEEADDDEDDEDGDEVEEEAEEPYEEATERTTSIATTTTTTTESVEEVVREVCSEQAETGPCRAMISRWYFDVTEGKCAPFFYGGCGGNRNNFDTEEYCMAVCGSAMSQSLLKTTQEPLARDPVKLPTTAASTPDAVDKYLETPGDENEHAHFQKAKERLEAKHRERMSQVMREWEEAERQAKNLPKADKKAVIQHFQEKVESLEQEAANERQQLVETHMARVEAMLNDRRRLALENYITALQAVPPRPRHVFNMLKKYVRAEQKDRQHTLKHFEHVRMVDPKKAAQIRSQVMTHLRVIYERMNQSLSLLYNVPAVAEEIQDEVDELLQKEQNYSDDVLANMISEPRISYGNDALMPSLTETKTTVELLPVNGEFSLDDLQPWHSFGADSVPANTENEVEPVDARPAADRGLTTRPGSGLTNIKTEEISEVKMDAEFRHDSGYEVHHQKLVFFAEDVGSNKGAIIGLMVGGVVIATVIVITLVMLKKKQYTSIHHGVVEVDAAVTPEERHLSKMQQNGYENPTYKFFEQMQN

Activity (Mus musculus [1]): Active
Activity (Mus musculus [2]): Active
Ki [3]: 0.0101 µM
Activity [4]: Active
Activity (Mus musculus [5]): Active
Activity (Mus musculus [6]): Active
SMILES: CNc1ccc(-c2nc3ccc(OCCF)cc3s2)cn1
